≈ marks a conversion by molar mass, not a printed value.
test system: not listed separately; experiment: (§1) Antiinflammatory activity in LPS-stimulated rat neonatal microglia assessed as inhibition of PMA-induced superoxide anion production preincubated 15 mins prior to PMA challenge; format: functional, cell-based; details: not given
How it was run: (§2)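 Neonatal rat microglia, 2 × 10^5 cells/well, primed 17 h with LPS (0.3 ng/mL) in DMEM + 10% FBS + penicillin/streptomycin at 35.9 °C, 5% CO2. Cells washed with warm HBSS, given compound (0.01-10 µM) or DMSO vehicle for 15 min, then PMA (1 µM). Triplicate wells, two independent experiments.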

| Structure (SMILES) | IC50 [µM] |
| --- | --- |
| CC(=O)O[C@@H]1[C@@H](Oc2c(C)c3c4c(c2O)[C@@H](C)CC[C@@H]4[C@@H](C)C[C@H]3C=C(C)C)OC[C@@H](OC(C)=O)[C@H]1O [PSEUDOPTEROSIN X] | 10 |
| CC(=O)O[C@H]1[C@H](O)[C@@H](Oc2c(C)c3c4c(c2O)[C@@H](C)CC[C@@H]4[C@@H](C)C[C@H]3C=C(C)C)OC[C@H]1O [PSEUDOPTEROSIN V] | > 10 |
| CC(=O)O[C@H]1[C@@H](O)[C@H](O)[C@H](Oc2c(C)c3c4c(c2O)[C@@H](C)CC[C@@H]4[C@@H](C)C[C@H]3C=C(C)C)O[C@H]1C [PSEUDOPTEROSIN P] | > 10 |
| CC(=O)O[C@@H]1[C@@H](Oc2c(C)cc3c(c2O)[C@@H](C)CC[C@@H]3[C@@H](C)CCC=C(C)C)OC[C@@H](O)[C@H]1O | > 10 |

test system: Microglia; experiment: as §1; format: functional, cell-based; details: not given; how it was run: as §2

| Structure (SMILES) | Activity |
| --- | --- |
| CC(=O)O[C@@H]1[C@@H](Oc2c(C)c3c4c(c2O)[C@@H](C)CC[C@@H]4[C@@H](C)C[C@H]3C=C(C)C)OC[C@@H](OC(C)=O)[C@H]1O [PSEUDOPTEROSIN X] | Dose-dependent effect |
| CC(=O)O[C@H]1[C@H](O)[C@@H](Oc2c(C)c3c4c(c2O)[C@@H](C)CC[C@@H]4[C@@H](C)C[C@H]3C=C(C)C)OC[C@H]1O [PSEUDOPTEROSIN V] | Dose-dependent effect |
| CC(=O)O[C@H]1[C@@H](O)[C@H](O)[C@H](Oc2c(C)c3c4c(c2O)[C@@H](C)CC[C@@H]4[C@@H](C)C[C@H]3C=C(C)C)O[C@H]1C [PSEUDOPTEROSIN P] | Dose-dependent effect |
| CC(=O)O[C@@H]1[C@@H](Oc2c(C)cc3c(c2O)[C@@H](C)CC[C@@H]3[C@@H](C)CCC=C(C)C)OC[C@@H](O)[C@H]1O | Dose-dependent effect |

test system: Human betaherpesvirus 5; experiment: Antiviral activity against HCMV; format: functional, organism-based; details: not given

| Structure (SMILES) | EC50 [µM] |
| --- | --- |
| CC(=O)O[C@H]1[C@@H](O)[C@H](O)[C@H](Oc2c(C)c3c4c(c2O)[C@@H](C)CC[C@@H]4[C@@H](C)C[C@H]3C=C(C)C)O[C@H]1C [PSEUDOPTEROSIN P] | 2.9 |

test system: Mycobacterium tuberculosis; experiment: Antimycobacterial activity against Mycobacterium tuberculosis H37Rv at 6.25 ug/mL; format: functional; details: not given

| Structure (SMILES) | inhibition at 6.25 µg/mL [%] |
| --- | --- |
| CC(=O)O[C@H]1[C@H](O)[C@@H](Oc2c(C)c3c4c(c2O)[C@@H](C)CC[C@@H]4[C@@H](C)C[C@H]3C=C(C)C)OC[C@H]1O [PSEUDOPTEROSIN V] | 25 |
| CC(=O)O[C@H]1[C@@H](O)[C@H](O)[C@H](Oc2c(C)c3c4c(c2O)[C@@H](C)CC[C@@H]4[C@@H](C)C[C@H]3C=C(C)C)O[C@H]1C [PSEUDOPTEROSIN P] | 76 |
| CC(=O)O[C@@H]1[C@@H](Oc2c(C)cc3c(c2O)[C@@H](C)CC[C@@H]3[C@@H](C)CCC=C(C)C)OC[C@@H](O)[C@H]1O | 37 |

test system: not listed separately; experiment: (§3) Antiinflammatory activity in LPS-stimulated rat neonatal microglia assessed as drug level causing 50% PMA-induced LDH release preincubated 15 mins prior to PMA challenge by spectrophotometry; format: functional; details: not given; how it was run: as §2

| Structure (SMILES) | Activity [µM] |
| --- | --- |
| CC(=O)O[C@@H]1[C@@H](Oc2c(C)c3c4c(c2O)[C@@H](C)CC[C@@H]4[C@@H](C)C[C@H]3C=C(C)C)OC[C@@H](OC(C)=O)[C@H]1O [PSEUDOPTEROSIN X] | 2.35 |
| CC(=O)O[C@H]1[C@H](O)[C@@H](Oc2c(C)c3c4c(c2O)[C@@H](C)CC[C@@H]4[C@@H](C)C[C@H]3C=C(C)C)OC[C@H]1O [PSEUDOPTEROSIN V] | 2.2 |
| CC(=O)O[C@H]1[C@@H](O)[C@H](O)[C@H](Oc2c(C)c3c4c(c2O)[C@@H](C)CC[C@@H]4[C@@H](C)C[C@H]3C=C(C)C)O[C@H]1C [PSEUDOPTEROSIN P] | 0.6 |
| CC(=O)O[C@@H]1[C@@H](Oc2c(C)cc3c(c2O)[C@@H](C)CC[C@@H]3[C@@H](C)CCC=C(C)C)OC[C@@H](O)[C@H]1O | 10 |

test system: Microglia; experiment: as §3; format: functional; details: not given; how it was run: as §2

| Structure (SMILES) | Activity |
| --- | --- |
| CC(=O)O[C@@H]1[C@@H](Oc2c(C)c3c4c(c2O)[C@@H](C)CC[C@@H]4[C@@H](C)C[C@H]3C=C(C)C)OC[C@@H](OC(C)=O)[C@H]1O [PSEUDOPTEROSIN X] | Dose-dependent effect |
| CC(=O)O[C@H]1[C@H](O)[C@@H](Oc2c(C)c3c4c(c2O)[C@@H](C)CC[C@@H]4[C@@H](C)C[C@H]3C=C(C)C)OC[C@H]1O [PSEUDOPTEROSIN V] | Dose-dependent effect |
| CC(=O)O[C@H]1[C@@H](O)[C@H](O)[C@H](Oc2c(C)c3c4c(c2O)[C@@H](C)CC[C@@H]4[C@@H](C)C[C@H]3C=C(C)C)O[C@H]1C [PSEUDOPTEROSIN P] | Dose-dependent effect |
| CC(=O)O[C@@H]1[C@@H](Oc2c(C)cc3c(c2O)[C@@H](C)CC[C@@H]3[C@@H](C)CCC=C(C)C)OC[C@@H](O)[C@H]1O | Dose-dependent effect |

test system: Human alphaherpesvirus 1; experiment: Antiviral activity against HSV1; format: functional, organism-based; details: not given

| Structure (SMILES) | EC50 [µM] |
| --- | --- |
| CC(=O)O[C@H]1[C@@H](O)[C@H](O)[C@H](Oc2c(C)c3c4c(c2O)[C@@H](C)CC[C@@H]4[C@@H](C)C[C@H]3C=C(C)C)O[C@H]1C [PSEUDOPTEROSIN P] | 2.9 |

test system: SF-268; experiment: Cytotoxicity against human SF268 cells relative to control; format: functional; set-up: concentration or dose not given beside the values; details: not given
How it was run: (§4)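 One-dose primary screen on a three-line panel (MCF-7, NCI-H460, SF268). Growth of treated cells given as percent of untreated controls.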

| Structure (SMILES) | Activity [%] |
| --- | --- |
| CC(=O)O[C@H]1[C@H](O)[C@@H](Oc2c(C)c3c4c(c2O)[C@@H](C)CC[C@@H]4[C@@H](C)C[C@H]3C=C(C)C)OC[C@H]1O [PSEUDOPTEROSIN V] | 0 |
| CC(=O)O[C@H]1[C@@H](O)[C@H](O)[C@H](Oc2c(C)c3c4c(c2O)[C@@H](C)CC[C@@H]4[C@@H](C)C[C@H]3C=C(C)C)O[C@H]1C [PSEUDOPTEROSIN P] | 0 |

test system: Human alphaherpesvirus 3; experiment: Antiviral activity against VZV; format: functional, organism-based; details: not given

| Structure (SMILES) | EC50 [µM] |
| --- | --- |
| CC(=O)O[C@H]1[C@@H](O)[C@H](O)[C@H](Oc2c(C)c3c4c(c2O)[C@@H](C)CC[C@@H]4[C@@H](C)C[C@H]3C=C(C)C)O[C@H]1C [PSEUDOPTEROSIN P] | 2.6 |

test system: not listed separately; experiment: Cytotoxicity against human NCI60 cells; format: functional; details: not given

| Structure (SMILES) | GI50 [µM] |
| --- | --- |
| CC(=O)O[C@H]1[C@H](O)[C@@H](Oc2c(C)c3c4c(c2O)[C@@H](C)CC[C@@H]4[C@@H](C)C[C@H]3C=C(C)C)OC[C@H]1O [PSEUDOPTEROSIN V] | 20 |
| CC(=O)O[C@H]1[C@@H](O)[C@H](O)[C@H](Oc2c(C)c3c4c(c2O)[C@@H](C)CC[C@@H]4[C@@H](C)C[C@H]3C=C(C)C)O[C@H]1C [PSEUDOPTEROSIN P] | 1.7 |

test system: NCI-H460; experiment: Cytotoxicity against human NCI-H460 cells relative to control; format: functional; set-up: concentration or dose not given beside the values; details: not given; how it was run: as §4

| Structure (SMILES) | Activity [%] |
| --- | --- |
| CC(=O)O[C@H]1[C@H](O)[C@@H](Oc2c(C)c3c4c(c2O)[C@@H](C)CC[C@@H]4[C@@H](C)C[C@H]3C=C(C)C)OC[C@H]1O [PSEUDOPTEROSIN V] | 0 |
| CC(=O)O[C@H]1[C@@H](O)[C@H](O)[C@H](Oc2c(C)c3c4c(c2O)[C@@H](C)CC[C@@H]4[C@@H](C)C[C@H]3C=C(C)C)O[C@H]1C [PSEUDOPTEROSIN P] | 0 |

test system: Human alphaherpesvirus 2; experiment: Antiviral activity against HSV2; format: functional, organism-based; details: not given

| Structure (SMILES) | EC50 [µM] |
| --- | --- |
| CC(=O)O[C@H]1[C@@H](O)[C@H](O)[C@H](Oc2c(C)c3c4c(c2O)[C@@H](C)CC[C@@H]4[C@@H](C)C[C@H]3C=C(C)C)O[C@H]1C [PSEUDOPTEROSIN P] | 2.9 |

test system: MCF7; experiment: Cytotoxicity against human MCF7 cells relative to control; format: functional; set-up: concentration or dose not given beside the values; details: not given; how it was run: as §4

| Structure (SMILES) | Activity [%] |
| --- | --- |
| CC(=O)O[C@H]1[C@H](O)[C@@H](Oc2c(C)c3c4c(c2O)[C@@H](C)CC[C@@H]4[C@@H](C)C[C@H]3C=C(C)C)OC[C@H]1O [PSEUDOPTEROSIN V] | 0 |
| CC(=O)O[C@H]1[C@@H](O)[C@H](O)[C@H](Oc2c(C)c3c4c(c2O)[C@@H](C)CC[C@@H]4[C@@H](C)C[C@H]3C=C(C)C)O[C@H]1C [PSEUDOPTEROSIN P] | 0 |

test system: not listed separately; experiment: (§5) Antiinflammatory activity in LPS-stimulated rat neonatal microglia assessed as inhibition of PMA-induced TXB2 production preincubated 15 mins prior to PMA challenge; format: functional, cell-based; details: not given; how it was run: as §2

| Structure (SMILES) | IC50 [µM] |
| --- | --- |
| CC(=O)O[C@@H]1[C@@H](Oc2c(C)c3c4c(c2O)[C@@H](C)CC[C@@H]4[C@@H](C)C[C@H]3C=C(C)C)OC[C@@H](OC(C)=O)[C@H]1O [PSEUDOPTEROSIN X] | > 10 |
| CC(=O)O[C@H]1[C@H](O)[C@@H](Oc2c(C)c3c4c(c2O)[C@@H](C)CC[C@@H]4[C@@H](C)C[C@H]3C=C(C)C)OC[C@H]1O [PSEUDOPTEROSIN V] | > 10 |
| CC(=O)O[C@H]1[C@@H](O)[C@H](O)[C@H](Oc2c(C)c3c4c(c2O)[C@@H](C)CC[C@@H]4[C@@H](C)C[C@H]3C=C(C)C)O[C@H]1C [PSEUDOPTEROSIN P] | > 10 |
| CC(=O)O[C@@H]1[C@@H](Oc2c(C)cc3c(c2O)[C@@H](C)CC[C@@H]3[C@@H](C)CCC=C(C)C)OC[C@@H](O)[C@H]1O | > 10 |

test system: Microglia; experiment: as §5; format: functional, cell-based; details: not given; how it was run: as §2

| Structure (SMILES) | Activity |
| --- | --- |
| CC(=O)O[C@@H]1[C@@H](Oc2c(C)c3c4c(c2O)[C@@H](C)CC[C@@H]4[C@@H](C)C[C@H]3C=C(C)C)OC[C@@H](OC(C)=O)[C@H]1O [PSEUDOPTEROSIN X] | Dose-dependent effect |
| CC(=O)O[C@H]1[C@H](O)[C@@H](Oc2c(C)c3c4c(c2O)[C@@H](C)CC[C@@H]4[C@@H](C)C[C@H]3C=C(C)C)OC[C@H]1O [PSEUDOPTEROSIN V] | Dose-dependent effect |
| CC(=O)O[C@H]1[C@@H](O)[C@H](O)[C@H](Oc2c(C)c3c4c(c2O)[C@@H](C)CC[C@@H]4[C@@H](C)C[C@H]3C=C(C)C)O[C@H]1C [PSEUDOPTEROSIN P] | Dose-dependent effect |
| CC(=O)O[C@@H]1[C@@H](Oc2c(C)cc3c(c2O)[C@@H](C)CC[C@@H]3[C@@H](C)CCC=C(C)C)OC[C@@H](O)[C@H]1O | Dose-dependent effect |

test system: Plasmodium falciparum; experiment: Antimalarial activity against chloroquine-resistant Plasmodium falciparum W2 after 48 hrs by fluorimetry; format: functional, organism-based; details: W2, 48 h

| Structure (SMILES) | IC50 [µg/mL] |
| --- | --- |
| CC(=O)O[C@H]1[C@H](O)[C@@H](Oc2c(C)c3c4c(c2O)[C@@H](C)CC[C@@H]4[C@@H](C)C[C@H]3C=C(C)C)OC[C@H]1O [PSEUDOPTEROSIN V] | 1 (≈ 2.11 µM) |
| CC(=O)O[C@H]1[C@@H](O)[C@H](O)[C@H](Oc2c(C)c3c4c(c2O)[C@@H](C)CC[C@@H]4[C@@H](C)C[C@H]3C=C(C)C)O[C@H]1C [PSEUDOPTEROSIN P] | 12 (≈ 24.6 µM) |
